The IC50 is the midpoint of a concentration-inhibition curve. A lower IC50 goes with greater potency. As a reminder, the inhibition is the change of the read-out against control, counted positive when it falls.

The values that follow come from ChEMBL document CHEMBL4190320, “Clathrodin, hymenidin and oroidin, and their synthetic analogues as inhibitors of the voltage-gated potassium channels” (Eur J Med Chem, 2017).

The target in experiment [1] is Potassium voltage-gated channel subfamily A member 4 (Rattus norvegicus, UniProt P15385). Nature of the experiment: Inhibition of rat Kv1.4 expressed in Xenopus laevis oocytes at -90 mV holding potential by two-electrode voltage clamp assay. The format is cell-based. Put shortly: (§1)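 Stage V-VI Xenopus laevis oocytes were injected with 50 nL cRNA (1 ng/nL). Currents were recorded by two-electrode voltage clamp. IC50 values come from at least 3 independent experiments and are given as mean ± standard error.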
Sequence of Potassium voltage-gated channel subfamily A member 4 (Rattus norvegicus, UniProt P15385) (P15385 whole entry): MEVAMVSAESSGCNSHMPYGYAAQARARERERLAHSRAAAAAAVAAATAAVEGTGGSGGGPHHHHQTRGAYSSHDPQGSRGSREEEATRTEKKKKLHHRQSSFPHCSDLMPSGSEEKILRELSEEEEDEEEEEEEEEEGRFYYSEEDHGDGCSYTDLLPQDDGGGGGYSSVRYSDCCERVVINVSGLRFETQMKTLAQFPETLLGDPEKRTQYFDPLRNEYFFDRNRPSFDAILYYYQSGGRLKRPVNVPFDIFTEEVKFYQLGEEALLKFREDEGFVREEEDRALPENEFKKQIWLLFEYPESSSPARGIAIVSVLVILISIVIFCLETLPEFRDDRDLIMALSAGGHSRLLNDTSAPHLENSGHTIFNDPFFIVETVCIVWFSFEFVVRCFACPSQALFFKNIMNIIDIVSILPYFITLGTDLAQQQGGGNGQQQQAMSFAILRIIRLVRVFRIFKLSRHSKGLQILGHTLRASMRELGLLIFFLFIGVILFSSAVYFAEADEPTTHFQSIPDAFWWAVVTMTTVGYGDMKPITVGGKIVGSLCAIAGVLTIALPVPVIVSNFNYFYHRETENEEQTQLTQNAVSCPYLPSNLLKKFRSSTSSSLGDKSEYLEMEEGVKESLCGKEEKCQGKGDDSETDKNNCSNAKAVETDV

The target of experiment [2] is Potassium voltage-gated channel subfamily A member 6 (Rattus norvegicus, UniProt P17659). Kind of experiment: Inhibition of rat Kv1.6 expressed in Xenopus laevis oocytes at -90 mV holding potential by two-electrode voltage clamp assay. The format is cell-based. Put shortly: as §1
Sequence of Potassium voltage-gated channel subfamily A member 6 (Rattus norvegicus, UniProt P17659) (P17659 whole entry): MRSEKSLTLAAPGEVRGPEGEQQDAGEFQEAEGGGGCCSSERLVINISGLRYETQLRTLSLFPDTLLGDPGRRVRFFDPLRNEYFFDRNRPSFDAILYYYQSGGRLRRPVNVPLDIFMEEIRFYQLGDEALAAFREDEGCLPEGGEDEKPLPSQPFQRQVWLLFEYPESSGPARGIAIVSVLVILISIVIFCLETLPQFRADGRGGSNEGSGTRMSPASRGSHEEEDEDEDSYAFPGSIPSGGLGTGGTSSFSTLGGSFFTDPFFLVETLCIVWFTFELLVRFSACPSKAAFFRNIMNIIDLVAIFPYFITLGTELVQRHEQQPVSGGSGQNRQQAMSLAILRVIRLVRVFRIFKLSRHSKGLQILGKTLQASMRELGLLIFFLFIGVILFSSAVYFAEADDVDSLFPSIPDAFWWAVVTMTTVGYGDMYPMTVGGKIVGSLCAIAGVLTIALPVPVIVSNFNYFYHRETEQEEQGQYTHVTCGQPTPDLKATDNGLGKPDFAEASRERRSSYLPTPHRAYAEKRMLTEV
For orientation: Two-electrode voltage clamp holds a large cell at a set potential and records current.

For experiment [3], the target named is Potassium voltage-gated channel subfamily A member 5 (Homo sapiens, UniProt P22460). Nature of the experiment: Inhibition of human Kv1.5 expressed in CHO cells at -80 mV holding potential by whole cell automated patch clamp method. The format is cell-based.
Sequence of Potassium voltage-gated channel subfamily A member 5 (P22460 whole entry): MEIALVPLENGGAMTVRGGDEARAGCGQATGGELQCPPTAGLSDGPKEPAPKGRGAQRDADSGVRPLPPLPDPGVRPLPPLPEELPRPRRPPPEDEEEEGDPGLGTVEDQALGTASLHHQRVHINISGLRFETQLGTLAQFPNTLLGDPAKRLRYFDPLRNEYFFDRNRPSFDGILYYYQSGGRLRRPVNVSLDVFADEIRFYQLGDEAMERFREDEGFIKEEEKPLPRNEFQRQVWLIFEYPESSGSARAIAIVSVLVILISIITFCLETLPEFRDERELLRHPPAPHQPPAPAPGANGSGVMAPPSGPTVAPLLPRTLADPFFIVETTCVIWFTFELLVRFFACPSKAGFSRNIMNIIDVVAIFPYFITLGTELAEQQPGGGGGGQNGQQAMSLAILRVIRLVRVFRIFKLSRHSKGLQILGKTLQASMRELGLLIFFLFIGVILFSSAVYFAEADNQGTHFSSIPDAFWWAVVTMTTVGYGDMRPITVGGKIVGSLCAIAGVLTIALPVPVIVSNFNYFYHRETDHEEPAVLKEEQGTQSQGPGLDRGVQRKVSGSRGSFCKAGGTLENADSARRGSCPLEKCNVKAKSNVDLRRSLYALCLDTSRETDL
Experiment [4] deals with T1, Potassium voltage-gated channel subfamily A member 3 (Homo sapiens, UniProt P22001). Kind of experiment: Inhibition of human Kv1.3 expressed in CHO cells at -80 mV holding potential by whole cell automated patch clamp method. The format is cell-based. Put shortly: (§2)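 Human channels stably expressed in CHO cells, dissociated with 0.05% trypsin-EDTA, held in serum-free medium and resuspended in extracellular solution just before recording. Whole-cell QPatch recordings used a -80 mV holding potential and 500 ms steps to +30 mV at 0.067 Hz. Series resistance was 80% compensated with P/n leak subtraction. After 0.1% DMSO vehicle, four escalating concentrations were applied cumulatively.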
On the technique in general: In patch-clamp work, channel activity is measured electrically.

Experiment [5] addresses Potassium voltage-gated channel subfamily A member 4 (Homo sapiens, UniProt P22459). Kind of experiment: Inhibition of human Kv1.4 expressed in CHO cells at -80 mV holding potential by whole cell automated patch clamp method. In kind it is cell-based. Put shortly: as §2
The target in experiment [6] is T1, Potassium voltage-gated channel subfamily A member 3. Nature of the experiment: Inhibition of human Kv1.3 expressed in Xenopus laevis oocytes at -90 mV holding potential by two-electrode voltage clamp assay.
For experiment [7], the target named is Potassium voltage-gated channel subfamily A member 6 (Homo sapiens, UniProt P17658). Kind of experiment: Inhibition of human Kv1.6 expressed in CHO cells at -80 mV holding potential by whole cell automated patch clamp method. The format is cell-based. Put shortly: as §2
Sequence of Potassium voltage-gated channel subfamily A member 6 (Homo sapiens, UniProt P17658) (P17658 whole entry): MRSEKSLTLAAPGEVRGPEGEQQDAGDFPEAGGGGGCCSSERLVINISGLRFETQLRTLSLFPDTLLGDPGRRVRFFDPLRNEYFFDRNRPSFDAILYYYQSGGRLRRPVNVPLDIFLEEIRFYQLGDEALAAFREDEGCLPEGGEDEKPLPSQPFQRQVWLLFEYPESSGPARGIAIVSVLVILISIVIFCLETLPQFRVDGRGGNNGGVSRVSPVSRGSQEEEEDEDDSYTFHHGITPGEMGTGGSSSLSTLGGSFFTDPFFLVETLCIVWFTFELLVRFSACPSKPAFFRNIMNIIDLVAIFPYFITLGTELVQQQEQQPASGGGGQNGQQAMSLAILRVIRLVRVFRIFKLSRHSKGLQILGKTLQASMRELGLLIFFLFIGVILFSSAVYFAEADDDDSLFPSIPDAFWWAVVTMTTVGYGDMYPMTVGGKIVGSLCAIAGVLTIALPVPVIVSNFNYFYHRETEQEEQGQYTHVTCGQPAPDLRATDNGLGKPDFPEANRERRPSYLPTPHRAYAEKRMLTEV
The target in experiment [8] is Potassium voltage-gated channel subfamily A member 6 (Rattus norvegicus) (UniProt P17659). Nature of the experiment: Inhibition of rat Kv1.6 expressed in Xenopus laevis oocytes at 1 uM at -90 mV holding potential by two-electrode voltage clamp assay relative to control. The format is cell-based.
Sequence of Potassium voltage-gated channel subfamily A member 6 (Rattus norvegicus) (P17659 whole entry): as the sequence (P17659 whole entry) above
Experiment [9] addresses Potassium voltage-gated channel subfamily A member 2 (Homo sapiens, UniProt P16389). Nature of the experiment: Inhibition of human Kv1.2 expressed in CHO cells at -80 mV holding potential by whole cell automated patch clamp method. The format is cell-based. Put shortly:
as §2

The target in experiment [10] is Potassium voltage-gated channel subfamily A member 4 (Rattus norvegicus) (UniProt P15385). Nature of the experiment: Inhibition of rat Kv1.4 expressed in Xenopus laevis oocytes at 1 uM at -90 mV holding potential by two-electrode voltage clamp assay relative to control. In kind it is cell-based.
Sequence of Potassium voltage-gated channel subfamily A member 4 (Rattus norvegicus) (P15385 whole entry): as the sequence (P15385 whole entry) above
The target of experiment [11] is Potassium voltage-gated channel subfamily A member 5 (Rattus norvegicus) (UniProt P19024). Kind of experiment: Inhibition of rat Kv1.5 expressed in Xenopus laevis oocytes at 1 uM at -90 mV holding potential by two-electrode voltage clamp assay relative to control. In kind it is cell-based.
Experiment [12] addresses Potassium voltage-gated channel subfamily A member 2 (Rattus norvegicus) (UniProt P63142). Nature of the experiment: Inhibition of rat Kv1.2 expressed in Xenopus laevis oocytes at 1 uM at -90 mV holding potential by two-electrode voltage clamp assay relative to control. The format is cell-based.
The target of experiment [13] is Potassium voltage-gated channel subfamily A member 1 (Rattus norvegicus) (UniProt P10499). Kind of experiment: Inhibition of rat Kv1.1 expressed in Xenopus laevis oocytes at 1 uM at -90 mV holding potential by two-electrode voltage clamp assay relative to control. In kind it is cell-based.
The test system of experiment [14] is Potassium voltage-gated channel subfamily H member 1 (Homo sapiens). Kind of experiment: Inhibition of human Kv10.1 expressed in Xenopus laevis oocytes at 1 uM at -90 mV holding potential by two-electrode voltage clamp assay relative to control.
In experiment [15] the target is Potassium voltage-gated channel subfamily A member 1 (Homo sapiens, UniProt Q09470). Nature of the experiment: Inhibition of human Kv1.1 expressed in CHO cells at -80 mV holding potential by whole cell automated patch clamp method. In kind it is cell-based. Put shortly:
as §2

For experiment [16], the target named is T1, Potassium voltage-gated channel subfamily A member 3. Nature of the experiment: Inhibition of human Kv1.3 expressed in Xenopus laevis oocytes at 1 uM at -90 mV holding potential by two-electrode voltage clamp assay relative to control.

Activity calls are given as the source filed them. No cut-off for these calls is given here.

Sequence of Potassium voltage-gated channel subfamily A member 2 (Rattus norvegicus) (P63142 whole entry): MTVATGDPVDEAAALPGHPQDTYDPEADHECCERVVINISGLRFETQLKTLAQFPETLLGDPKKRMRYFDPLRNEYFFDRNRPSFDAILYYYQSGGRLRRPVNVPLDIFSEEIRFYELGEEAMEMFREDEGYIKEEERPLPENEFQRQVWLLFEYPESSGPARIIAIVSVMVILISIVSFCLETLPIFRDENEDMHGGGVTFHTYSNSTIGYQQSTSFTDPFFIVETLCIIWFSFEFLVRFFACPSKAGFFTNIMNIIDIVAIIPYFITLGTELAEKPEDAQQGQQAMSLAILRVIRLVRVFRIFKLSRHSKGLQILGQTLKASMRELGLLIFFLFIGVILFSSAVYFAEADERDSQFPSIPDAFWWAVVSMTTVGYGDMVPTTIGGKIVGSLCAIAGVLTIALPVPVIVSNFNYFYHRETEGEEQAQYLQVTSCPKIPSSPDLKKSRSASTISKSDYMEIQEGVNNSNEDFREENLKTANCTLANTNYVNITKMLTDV
Sequence of Potassium voltage-gated channel subfamily A member 4 (Homo sapiens, UniProt P22459) (P22459 whole entry): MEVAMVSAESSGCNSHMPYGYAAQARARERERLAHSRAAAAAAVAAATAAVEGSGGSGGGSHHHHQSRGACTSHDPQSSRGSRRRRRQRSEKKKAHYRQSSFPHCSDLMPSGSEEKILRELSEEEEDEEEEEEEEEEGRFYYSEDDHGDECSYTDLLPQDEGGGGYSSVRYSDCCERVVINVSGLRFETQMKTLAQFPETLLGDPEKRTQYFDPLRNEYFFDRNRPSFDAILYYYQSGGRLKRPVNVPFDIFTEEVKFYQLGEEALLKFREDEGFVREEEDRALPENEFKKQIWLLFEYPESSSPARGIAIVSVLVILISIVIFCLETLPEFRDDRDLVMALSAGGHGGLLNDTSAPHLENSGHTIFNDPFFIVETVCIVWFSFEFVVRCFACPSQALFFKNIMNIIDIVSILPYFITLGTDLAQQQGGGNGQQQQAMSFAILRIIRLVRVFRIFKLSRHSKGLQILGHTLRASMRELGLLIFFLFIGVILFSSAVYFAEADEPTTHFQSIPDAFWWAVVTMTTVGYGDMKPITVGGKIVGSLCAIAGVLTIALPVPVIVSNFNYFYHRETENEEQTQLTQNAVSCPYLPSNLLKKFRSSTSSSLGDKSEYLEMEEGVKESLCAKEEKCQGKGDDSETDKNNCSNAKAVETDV

Consider `Nc1nc(/C=C/CNC(=O)c2cc(Cl)c(Cl)[nH]2)c[nH]1`, for which the IC50 in [1] is 0.6 µM; in [2], 0.17 µM; in experiment [3] it was 6.1 µM; in experiment [4], 1.4 µM; in [5], 1.5 µM; in [6] it was > 10 µM. Also, the results for the IC50 in experiment [7], in [9] and in experiment [15] were 1.6 µM, > 30 µM and > 30 µM, respectively. The inhibition result in experiment [8], in experiment [12], in experiment [13], in [14] and in experiment [16] was “inactive” each time. For the same compound, the inhibition in [10] amounted to 90%; in experiment [11] it was 62%.

For the compound `Nc1ncc(/C=C/CNC(=O)c2cc(Br)c(Br)[nH]2)[nH]1` [OROIDIN], the IC50 is 5.7 µM in experiment [1]; > 10 µM in experiment [2]; 16 µM in experiment [3]; 4.7 µM in experiment [4]; 2.1 µM in experiment [5]; 0.82 µM in experiment [6]. For the same compound, the IC50 in experiment [7] was 4.9 µM; in [9], > 30 µM; in experiment [15], > 30 µM. Moreover, the inhibition entry in experiment [8], in [11], in experiment [13] and in experiment [14] was “inactive” each time. Besides, the inhibition in experiment [10] worked out at 32%; in [12] it was 10%; in [16], 58%.

As to `Cc1[nH]c(C(=O)NC/C=C/c2c[nH]c(N)n2)cc1Cl`, the IC50 in experiment [1] is 0.73 µM; in experiment [2], > 10 µM; in experiment [3], > 30 µM; in experiment [4] it was 25 µM; in [5] it was 15 µM; in experiment [6], > 10 µM. The results for the IC50 in experiment [7], in experiment [9] and in experiment [15] were 17 µM, > 30 µM and > 30 µM, respectively. For the same compound, the inhibition entry in experiment [8], in experiment [12], in experiment [14] and in experiment [16] was “inactive” in each case. Moreover, the inhibition in experiment [10] worked out at 71%; in experiment [11], 72%; in experiment [13], 68%.

As to `Cc1[nH]c(C(=O)NC/C=C/c2c[nH]c(N)n2)c(Br)c1Br`, the IC50 in experiment [1] was 0.23 µM; in [2], > 10 µM; in [3], > 30 µM; in experiment [4] it was 17 µM; in experiment [5], 12 µM; in experiment [6], > 10 µM. Besides, the IC50 in experiment [7] is 29 µM; in experiment [9] it was > 30 µM; in [15], > 30 µM. For the same compound, the inhibition in [8] worked out at 41%; in [10], 33%. Besides, the inhibition entry in experiment [11], in experiment [12], in experiment [13], in [14] and in experiment [16] was “inactive” each time.
